Article PMC6543826 (Bioorganic chemistry, 2018)
Values joined by “and” are separate entries in the source; they are usually repeats but may differ in a detail not shown here. Identical values can stand only once. Like-named read-outs stand apart in the source and are kept apart here.

Key:
CCRF-CEM = test: cells; type: cell-based; details: 10^−5 M, 48 h
HL-60 (TB) = test: cells; type: cell-based; details: HL-60(TB), 10^−5 M, 48 h
K-562 = test: cells; type: cell-based; details: K-562, 10^−5 M, 48 h
RPMI-8226 = test: cells; type: cell-based; details: RPMI-8226, 10^−5 M, 48 h
HOP-92 = test: cells; type: cell-based; details: HOP-92, 10^−5 M, 48 h
NCI-H226 = test: cells; type: cell-based; details: NCI-H226, 10^−5 M, 48 h
NCI-H460 = test: cells; type: cell-based; details: NCI-H460, 10^−5 M, 48 h
HCC-2998 = test: cells; type: cell-based; details: HCC-2998, 10^−5 M, 48 h
HCT-15 = test: cells; type: cell-based; details: HCT-15, 10^−5 M, 48 h
HT29 = test: cells; type: cell-based; details: HT29, 10^−5 M, 48 h
KM 12 = test: cells; type: cell-based; details: KM 12, 10^−5 M, 48 h
SW-620 = test: cells; type: cell-based; details: SW-620, 10^−5 M, 48 h
SF-268 = test: cells; type: cell-based; details: SF-268, 10^−5 M, 48 h
SF-295 = test: cells; type: cell-based; details: SF-295, 10^−5 M, 48 h
SNB-19 = test: cells; type: cell-based; details: SNB-19, 10^−5 M, 48 h
SNB-75 = test: cells; type: cell-based; details: SNB-75, 10^−5 M, 48 h
U251 = test: cells; type: cell-based; details: U251, 10^−5 M, 48 h
LOX IMVI = test: cells; type: cell-based; details: 10^−5 M, 48 h
MALME-3M = test: cells; type: cell-based; details: MALME-3M, 10^−5 M, 48 h
MDA-MB-435 = test: cells; type: cell-based; details: MDA-MB-435, 10^−5 M, 48 h
SK-MEL-28 = test: cells; type: cell-based; details: SK-MEL-28, 10^−5 M, 48 h
UACC-62 = test: cells; type: cell-based; details: UACC-62, 10^−5 M, 48 h
OVCAR-4 = test: cells; type: cell-based; details: OVCAR-4, 10^−5 M, 48 h
SK-OV-3 = test: cells; type: cell-based; details: SK-OV-3, 10^−5 M, 48 h
RXF 393 = test: cells; type: cell-based; details: RXF 393, 10^−5 M, 48 h
SN12C = test: cells; type: cell-based; details: 10^−5 M, 48 h
UO-31 = test: cells; type: cell-based; details: UO-31, 10^−5 M, 48 h
PC-3 = test: cells; type: cell-based; details: PC-3, 10^−5 M, 48 h
DU-145 = test: cells; type: cell-based; details: DU-145, 10^−5 M, 48 h
MCF7 = test: cells; type: cell-based; details: MCF7, 10^−5 M, 48 h
T-47D = test: cells; type: cell-based; details: T-47D, 10^−5 M, 48 h
ERK1 = ERK1 (Homo sapiens, UniProt P27361); test: in vitro radioactive kinase assay, Ets-1 phosphorylation by ERK1; type: biochemical
How it was run: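 Radiometric assay at 28–30 °C in 25 mM HEPES pH 7.5, 50 mM KCl, 0.1 mM EDTA/EGTA, 2 mM DTT, 11 mM MgCl2, 10 μg mL−1 BSA and 5% DMSO (final). 2 nM activated ERK1 was used with 10 μM His-Ets-1 (1–138). Reactions were started with [γ-32P]ATP (10 or 100 μM). IC50 came from fitting rate versus inhibitor concentration to a hyperbolic decay equation.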

JNK2 = JNK2 (Homo sapiens, UniProt P45984); test: in vitro kinase assay, GST-c-Jun; type: biochemical
p38MAPKα = p38MAPKα (Homo sapiens, UniProt Q16539); test: in vitro kinase assay, GST-ATF2; type: biochemical
[1] = system: NCI-60 panel of tumor cell lines; details: for NCI Cytotoxicity Screening Average G%: Table 4, 10 μM one-dose screen; for Average G%: average over tested NCI-60 cell lines, 10^−5 M (10 μM), 48 h
[2] = ERK1 IC50, 100 μM ATP, 10 μM Ets-1

Chain of JNK2 (P45984 whole entry): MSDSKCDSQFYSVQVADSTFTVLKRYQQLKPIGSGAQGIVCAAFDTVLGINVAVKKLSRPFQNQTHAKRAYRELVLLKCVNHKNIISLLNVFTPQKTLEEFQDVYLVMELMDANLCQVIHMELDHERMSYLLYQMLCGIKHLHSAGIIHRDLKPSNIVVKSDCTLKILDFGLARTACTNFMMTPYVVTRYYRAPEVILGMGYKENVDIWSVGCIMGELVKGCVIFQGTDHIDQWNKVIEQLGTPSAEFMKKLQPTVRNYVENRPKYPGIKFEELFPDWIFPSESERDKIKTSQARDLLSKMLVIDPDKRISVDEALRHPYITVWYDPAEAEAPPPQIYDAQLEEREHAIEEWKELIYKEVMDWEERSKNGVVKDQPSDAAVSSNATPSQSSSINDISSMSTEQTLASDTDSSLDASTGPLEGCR
Chain of ERK1 (P27361 whole entry, species assumed): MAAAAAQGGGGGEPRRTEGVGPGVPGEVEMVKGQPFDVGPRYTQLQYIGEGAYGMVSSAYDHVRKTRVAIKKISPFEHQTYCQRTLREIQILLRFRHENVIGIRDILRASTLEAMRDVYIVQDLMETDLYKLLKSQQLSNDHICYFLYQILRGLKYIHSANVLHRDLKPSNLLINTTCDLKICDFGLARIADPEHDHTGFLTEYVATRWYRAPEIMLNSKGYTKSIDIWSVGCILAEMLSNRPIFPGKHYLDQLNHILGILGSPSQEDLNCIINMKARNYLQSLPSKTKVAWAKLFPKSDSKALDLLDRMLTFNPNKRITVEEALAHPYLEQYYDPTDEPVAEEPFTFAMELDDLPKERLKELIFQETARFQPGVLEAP
Chain of p38MAPKα (Q16539 whole entry): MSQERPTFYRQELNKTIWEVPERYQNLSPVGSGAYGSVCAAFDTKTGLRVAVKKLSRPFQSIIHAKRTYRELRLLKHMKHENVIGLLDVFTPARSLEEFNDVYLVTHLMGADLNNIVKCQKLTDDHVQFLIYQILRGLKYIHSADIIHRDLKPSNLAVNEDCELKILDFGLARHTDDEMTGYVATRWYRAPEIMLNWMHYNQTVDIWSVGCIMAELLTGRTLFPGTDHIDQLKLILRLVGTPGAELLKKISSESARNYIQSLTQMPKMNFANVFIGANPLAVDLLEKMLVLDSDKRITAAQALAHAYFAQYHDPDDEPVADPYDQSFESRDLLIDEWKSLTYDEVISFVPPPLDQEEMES

Structure (SMILES)	Growth percent (G%) (CCRF-CEM)	Growth percent (G%) (HL-60 (TB))	Growth percent (G%) (K-562)	Growth percent (G%) (RPMI-8226)	Growth percent (G%) (HOP-92)	Growth percent (G%) (NCI-H226)	Growth percent (G%) (NCI-H460)	Growth percent (G%) (HCC-2998)	Growth percent (G%) (HCT-15)	Growth percent (G%) (HT29)	Growth percent (G%) (KM 12)	Growth percent (G%) (SW-620)	Growth percent (G%) (SF-268)	Growth percent (G%) (SF-295)	Growth percent (G%) (SNB-19)	Growth percent (G%) (SNB-75)	Growth percent (G%) (U251)	Growth percent (G%) (LOX IMVI)	Growth percent (G%) (MALME-3M)	Growth percent (G%) (MDA-MB-435)	other results
O=C1C(Cl)=C(c2c(O)c3c(=O)n(-c4ccccc4)c4ccccc4c3oc2=O)C(=O)c2ccccc21 [compound 6, 3-(3-Chloro-1,4-dioxo-1,4-dihydronaphthalen-2-yl)-4-hydroxy-6-phenyl-2H-pyrano[3,2-c]quinoline-2,5(6H)-dione]	17.76%	7.05%	26.84%	19.65%	80.01%	86.30%	33.57%	42.85%	66.56%	84.18%	18.86%	18.61%	34.32%	18.38%	27.87%	31.77%	21.15%	42.99%	42.00%	87.80%	Growth percent (G%) (SK-MEL-28): 39.37%; Growth percent (G%) (UACC-62): 13.17%; Growth percent (G%) (OVCAR-4): 18.80%; Growth percent (G%) (SK-OV-3): 67.28%; Growth percent (G%) (RXF 393): 69.20%; Growth percent (G%) (SN12C): −14.11%; Growth percent (G%) (UO-31): 64.18%; Growth percent (G%) (PC-3): 49.16%; Growth percent (G%) (DU-145): 34.21%; Growth percent (G%) (MCF7): 51.60%; Growth percent (G%) (T-47D): 4.47%; IC50 (ERK1; [2]): 0.19 ± 0.01 µM; IC50 (JNK2): 4.2 ± 0.9 µM; ability to inhibit JNK2 (in words) (JNK2): little tendency to inhibit; ability to inhibit p38MAPKα (in words) (p38MAPKα): little tendency to inhibit; IC50 (p38MAPKα; p38MAPKα IC50, 10 μM GST-ATF2): 3.1 ± 0.5 µM; NCI Cytotoxicity Screening Average G% [1]: 35%; Average G% [1]: 35.49%
O=C1c2ccccc2C(=O)c2c1oc1c2c(=O)[nH]c2ccccc21 [3a, Naphtho[2′,3′:4,5]furo[3,2-c]quinoline-6,7,12(5H)-trione]	20.72%	2.26%	55.20%	62.72%	71.42%	78.47%	68.27%	102.57%	44.70%	102.52%	66.22%	89.23%	91.30%	92.71%	103.72%	112.98%	79.04%	56.12%	124.29%	83.72%	Growth percent (G%) (SK-MEL-28): 112.03%; Growth percent (G%) (UACC-62): 88.73%; Growth percent (G%) (OVCAR-4): −5.49%; Growth percent (G%) (SK-OV-3): 104.46%; Growth percent (G%) (RXF 393): 97.24%; Growth percent (G%) (SN12C): 70.40%; Growth percent (G%) (UO-31): 60.44%; Growth percent (G%) (PC-3): 65.49%; Growth percent (G%) (DU-145): 82.02%; Growth percent (G%) (MCF7): 48.82%; Growth percent (G%) (T-47D): 22.52%; IC50 (ERK1; [2]): 9.12 ± 1.1 µM; IC50 (ERK1; IC50 towards inhibiting ERK, ERK isoform not given): ~9 µM; IC50 (JNK2): > 200 µM; ability to inhibit JNK2 (in words) (JNK2): did not show any ability to inhibit; ability to inhibit p38MAPKα (in words) (p38MAPKα): did not show any ability to inhibit; IC50 (p38MAPKα; p38MAPKα IC50, 10 μM GST-ATF2): > 200 µM; NCI Cytotoxicity Screening Average G% [1]: 68%; Average G% [1]: 68% and 68.19%
Cn1c(=O)c2c(=O)c3c4c(oc3oc2c2ccccc21)C(=O)c1ccccc1C4=O [5a, 5-Methyl-5H-naphthalen[2″,3″:4′,5′]furo[3′,2′:4′,5,6]pyrano [3,2-c]quinoline-6,7,8,13-tetraone]	92.93%	104.29%	89.61%	100.23%	99.17%	88.55%	108.09%	103.64%	94.13%	96.96%	95.63%	103.1%	101.09%	101.32%	110.38%	101.36%	104.35%	95.89%	113.29%	105.3%	Growth percent (G%) (SK-MEL-28): 107.21%; Growth percent (G%) (UACC-62): 93.45%; Growth percent (G%) (OVCAR-4): 97.38%; Growth percent (G%) (SK-OV-3): 95.03%; Growth percent (G%) (RXF 393): 87.68%; Growth percent (G%) (SN12C): 125.68%; Growth percent (G%) (UO-31): 137.02%; Growth percent (G%) (PC-3): 79.23%; Growth percent (G%) (DU-145): 81.38%; Growth percent (G%) (MCF7): 76.73%; Growth percent (G%) (T-47D): 83.56%; IC50 (ERK1; read-out: ERK1 IC50, 100 μM ATP, 10 μM Ets-1): 95 ± 10.9 µM; IC50 (ERK1; read-out: IC50 towards inhibiting ERK, ERK isoform not given): ≥ 100 µM; ability to inhibit JNK2 (in words) (JNK2): did not show any ability to inhibit; IC50 (JNK2; read-out: JNK2 IC50, 2 μM GST-c-Jun (1–221)): > 200 µM; ability to inhibit p38MAPKα (in words) (p38MAPKα): did not show any ability to inhibit; IC50 (p38MAPKα; read-out: p38MAPKα IC50, 10 μM GST-ATF2): > 200 µM; Average G% [1]: 95.45%
